# Article PMC6519384 (Andrology, 2018)
# Key:
# blood esterases = test: Ex vivo addition of TU to blood in different blood collection tubes; format: in vitro ADME, human
# Outline: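 Venous blood from hypogonadal or healthy men is aliquoted (2 mL) into duplicate plain or inhibitor-containing tubes. TU in methanol (≤1% methanol) is added to 30–1000 ng/mL final, then held 30/60 min at 4 °C or RT before centrifugation. T is extracted with ethyl acetate:hexane (3:2) and measured by LC‑MS/MS (m/z 289.2/109.0, D2‑T internal standard). Results are % difference vs the average plain tube with no ester added.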
# [1] = Single oral dose of 316 mg TU in hypogonadal men; format: in vivo, human; details: TU concentrations below 15 ng/mL; oral 316 mg TU
# Outline: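 Eight hypogonadal men received one 316 mg oral TU dose in a self‑emulsifying system just before a meal. Blood was drawn at −30 and 0 min, then hourly for 12 h, into plain and NaF‑EDTA tubes. T was measured by LC‑MS/MS after ethyl acetate:hexane (3:2) extraction. The % difference in T between tube types was plotted against the matching average TU, with regression.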
# [2] = TU added to serum with increasing NaF, T measured; format: in vitro ADME, human; details: 500 ng/mL TU added to two serum samples or an aqueous solution
# [3] = TU 300 ng/mL, K2EDTA (1.8 mg/mL) tube, 30 min 4 °C, Experiment 2
# [4] = TU 300 ng/mL, K2EDTA (1.8 mg/mL) tube, 60 min 4 °C, Experiment 2
# [5] = TU 300 ng/mL, K2EDTA (1.8 mg/mL) tube, 60 min RT, Experiment 2
# [6] = TU 300 ng/mL, NaF (1.5 mg/mL) + Na2EDTA (3 mg/mL) tube, 60 min RT, Experiment 2
# [7] = TU 300 ng/mL, NaF (5 mg/mL) + K2Oxalate (4 mg/mL) tube, 60 min RT, Experiment 2
# [8] = TU 300 ng/mL, NaF (15 mg/mL) tube, 30 min 4 °C, Experiment 1
# [9] = TU 300 ng/mL, NaF (15 mg/mL) tube, 30 min RT, Experiment 1
# [10] = TU 300 ng/mL, P800 tube, 30 min 4 °C, Experiment 2
# [11] = TU 300 ng/mL, P800 tube, 60 min 4 °C, Experiment 2
# [12] = TU 300 ng/mL, P800 tube, 60 min RT, Experiment 2
# [13] = TU 300 ng/mL, Plain tube, 30 min 4 °C, Experiment 1
# [14] = TU 300 ng/mL, Plain tube, 30 min RT, Experiment 1
# [15] = TU 300 ng/mL, P‐800 tube, 30 min 4 °C, Experiment 1
# [16] = TU 300 ng/mL, P‐800 tube, 30 min RT, Experiment 1
# [17] = TU 600 ng/mL, K2EDTA (1.8 mg/mL) tube, 30 min 4 °C, Experiment 2
# [18] = TU 600 ng/mL, K2EDTA (1.8 mg/mL) tube, 60 min 4 °C, Experiment 2
# [19] = TU 600 ng/mL, K2EDTA (1.8 mg/mL) tube, 60 min RT, Experiment 2
# [20] = TU 600 ng/mL, NaF (1.5 mg/mL) + Na2EDTA (3 mg/mL) tube, 60 min RT, Experiment 2
# [21] = TU 600 ng/mL, NaF (5 mg/mL) + K2Oxalate (4 mg/mL) tube, 60 min RT, Experiment 2
# [22] = TU 600 ng/mL, NaF (15 mg/mL) tube, 30 min 4 °C, Experiment 1
# [23] = TU 600 ng/mL, NaF (15 mg/mL) tube, 30 min RT, Experiment 1
# [24] = TU 600 ng/mL, P800 tube, 30 min 4 °C, Experiment 2
# [25] = TU 600 ng/mL, P800 tube, 60 min 4 °C, Experiment 2
# [26] = TU 600 ng/mL, P800 tube, 60 min RT, Experiment 2
# [27] = TU 600 ng/mL, Plain tube, 30 min 4 °C, Experiment 1
# [28] = TU 600 ng/mL, Plain tube, 30 min 4 °C, Experiment 2
# [29] = TU 600 ng/mL, Plain tube, 30 min RT, Experiment 1
# [30] = TU 600 ng/mL, Plain tube, 60 min 4 °C, Experiment 2
# [31] = TU 600 ng/mL, Plain tube, 60 min RT, Experiment 2
# [32] = TU 600 ng/mL, P‐800 tube, 30 min 4 °C, Experiment 1
# [33] = TU 600 ng/mL, P‐800 tube, 30 min RT, Experiment 1
smiles,measurement,setting,value
"CCCCCCCCCCC(=O)O[C@H]1CC[C@H]2[C@@H]3CCC4=CC(=O)CC[C@]4(C)[C@H]3CC[C@]12C [TU, testosterone undecanoate]",% difference vs. no TU added,blood esterases; [3],+20.5%
same,Measured T,blood esterases; [3],534.5 ng/dL
same,% difference vs. no TU added,blood esterases; [4],+14.7%
same,Measured T,blood esterases; [4],521.5 ng/dL
same,% difference vs. no TU added,blood esterases; [5],+129.7%
same,Measured T,blood esterases; [5],1105.0 ng/dL
same,% difference vs. no TU added,blood esterases; [6],+57.5%
same,Measured T,blood esterases; [6],705.0 ng/dL
same,% difference vs. no TU added,blood esterases; [7],+79.5%
same,Measured T,blood esterases; [7],717.0 ng/dL
same,% difference vs. no TU added,blood esterases; [8],−0.6%
same,Measured T,blood esterases; [8],269.5 ng/dL
same,% difference vs. no TU added,blood esterases; [9],+16.4%
same,Measured T,blood esterases; [9],301.5 ng/dL
same,% difference vs. no TU added,blood esterases; [10],+13.1%
same,Measured T,blood esterases; [10],492.5 ng/dL
same,% difference vs. no TU added,blood esterases; [11],+3.3%
same,Measured T,blood esterases; [11],491.5 ng/dL
same,% difference vs. no TU added,blood esterases; [12],+100.9%
same,Measured T,blood esterases; [12],860.0 ng/dL
same,% difference vs. no TU added,blood esterases; [13],+17.9%
same,Measured T,blood esterases; [13],412.0 ng/dL
same,Measured T,"blood esterases; TU 300 ng/mL, Plain tube, 30 min 4 °C, Experiment 2",624.5 ng/dL
same,% difference vs. no TU added,blood esterases; [14],+43.1%
same,Measured T,blood esterases; [14],505.0 ng/dL
same,Measured T,"blood esterases; TU 300 ng/mL, Plain tube, 60 min 4 °C, Experiment 2",741.5 ng/dL
same,Measured T,"blood esterases; TU 300 ng/mL, Plain tube, 60 min RT, Experiment 2",984.0 ng/dL
same,% difference vs. no TU added,blood esterases; [15],+18.7%
same,Measured T,blood esterases; [15],384.0 ng/dL
same,% difference vs. no TU added,blood esterases; [16],+41.7%
same,Measured T,blood esterases; [16],467.0 ng/dL
same,% difference vs. no TU added,blood esterases; [17],+21.6%
same,Measured T,blood esterases; [17],539.5 ng/dL
same,% difference vs. no TU added,blood esterases; [18],+47.3%
same,Measured T,blood esterases; [18],669.5 ng/dL
same,% difference vs. no TU added,blood esterases; [19],+266.9%
same,Measured T,blood esterases; [19],1765.0 ng/dL
same,% difference vs. no TU added,blood esterases; [20],+176.0%
same,Measured T,blood esterases; [20],1235.0 ng/dL
same,% difference vs. no TU added,blood esterases; [21],+171.6%
same,Measured T,blood esterases; [21],1085.0 ng/dL
same,% difference vs. no TU added,blood esterases; [22],+24.2%
same,Measured T,blood esterases; [22],336.5 ng/dL
same,% difference vs. no TU added,blood esterases; [23],+39.0%
same,Measured T,blood esterases; [23],360.0 ng/dL
same,% difference vs. no TU added,blood esterases; [24],+18.3%
same,Measured T,blood esterases; [24],515.0 ng/dL
same,% difference vs. no TU added,blood esterases; [25],+22.3%
same,Measured T,blood esterases; [25],582.0 ng/dL
same,% difference vs. no TU added,blood esterases; [26],+222.4%
same,Measured T,blood esterases; [26],1380.0 ng/dL
same,% difference vs. no TU added,blood esterases; [27],+30.3%
same,Measured T,blood esterases; [27],455.5 ng/dL
same,% difference vs. no TU added,blood esterases; [28],+23.7%
same,Measured T,blood esterases; [28],541.0 ng/dL
same,% difference vs. no TU added,blood esterases; [29],+130.6%
same,Measured T,blood esterases; [29],814.0 ng/dL
same,% difference vs. no TU added,blood esterases; [30],+88.8%
same,Measured T,blood esterases; [30],794.0 ng/dL
same,% difference vs. no TU added,blood esterases; [31],+271.8%
same,Measured T,blood esterases; [31],1515.0 ng/dL
same,% difference vs. no TU added,blood esterases; [32],+15.8%
same,Measured T,blood esterases; [32],374.5 ng/dL
same,% difference vs. no TU added,blood esterases; [33],+95.1%
same,Measured T,blood esterases; [33],643.0 ng/dL
same,T measured,"blood esterases; TU added 30 ng/mL, blood from four hypogonadal men, plain tubes, baseline serum T 26.0 ± 6.2 ng/dL",48.9 ± 5.1 ng/dL
same,Increase in measured T from baseline,"blood esterases; highest TU concentration (1000 ng/mL), blood from hypogonadal men, plain tubes",≤ 22 fold
same,Reduction of overestimation of T by collecting blood into NaF tubes,blood esterases; increasing amounts of TU added to blood,30–85%
same,Overestimation of measured T levels,"blood esterases; increasing amounts of TU added to plain tubes, Table 3, Experiments 1 and 2",+24 to 272%
same,Mean difference in T concentrations between plain and NaF‐EDTA tubes,[1],~0%
same,Measured T levels after incubation with different amounts of NaF,[2],did not increase
